Data as given in ChEMBL document CHEMBL2021842, “COMPARE analysis of the toxicity of an iminoquinone derivative of the imidazo[5,4-f]benzimidazoles with NAD(P)H:quinone oxidoreductase 1 (NQO1) activity and computational docking of quinones as NQO1 substrates” (Bioorg Med Chem, 2012).

How the values were obtained:
HeLa = assay: Cytotoxicity against human HeLa cells assessed as reduction in mean cell viability after 72 hrs by MTT assay; type: functional, cell-based
Procedure, shortened: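 HeLa-CCL-2 cells in DMEM with 10% heat-inactivated FBS, 2 mM L-glutamine and nonessential amino acids. Plated at 1000 cells/well with 24 h adherence. Treated in ethanol (1% final) for 72 h at 37 °C under 5% CO₂, with ethanol controls. Absorbance of DMSO-dissolved formazan at 550 nm, 690 nm reference. IC₅₀ by nonlinear regression of percent viability.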

[1] = Cytotoxicity against human GM00637 cells assessed as reduction in mean cell viability after 72 hrs by MTT assay; type: cell-based; conditions: GM00637, 72 h
Procedure, shortened: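 SV40-transformed normal skin fibroblasts (GM00637) in MEM Eagle–Earle BSS with 15% heat-inactivated FBS, 2 mM L-glutamine, 2× amino acids and vitamins. Seeded at 10,000 cells/well and left 24 h to adhere. Ethanol-delivered compound (1% final) for 72 h at 37 °C, 5% CO₂. MTT formazan in DMSO read at 550/690 nm. Viability relative to vehicle; IC₅₀ by nonlinear regression.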

DU-145 = assay: Cytotoxicity against human DU145 cells assessed as reduction in mean cell viability after 72 hrs by MTT assay; type: functional, cell-based; conditions: DU-145, 72 h
Procedure, shortened: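 DU-145 prostate cells in RPMI-1640 with 10% heat-inactivated FBS, penicillin–streptomycin and 2 mM L-glutamine. Seeded at 2000 cells/well and left 24 h to adhere. Compound added in ethanol (1% final) for 72 h at 37 °C, 5% CO₂, with ethanol-only controls. Formazan dissolved in DMSO and read at 550 nm (690 nm reference). IC₅₀ derived by nonlinear regression of viability versus vehicle.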

CCCCn1cnc2c1C(=O)c1ncn(CCCC)c1C2=O
IC50 (HeLa): 0.44 µM
IC50 [1]: 1.05 µM
IC50 (DU-145): 1.34 µM
